Assay results reported in ChEMBL document CHEMBL3414473.
Calls of active or inactive are those of the source. No cut-off for these calls is given here.

Key:
[1] = biological target: RAC-alpha serine/threonine-protein kinase (Homo sapiens, UniProt P31749); test: Binding affinity to GST-tagged PH domain of AKT (unknown origin) by surface Plasmon resonance spectroscopy
Outline: (§1)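 SPR: GST-tagged PH domain fusion protein immobilized on CM5 chip by amine coupling to about 17000 RU. Analyte injected at 1–20 µM at 30 µL/min; DMSO in samples and running buffer ≤1% (v/v). Kd obtained from sensorgram fitting.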

LNCaP [2] = test: Antiproliferative activity against human LNCAP cells assessed as suppression of cell viability after 24 hrs by MTT assay; format: functional, cell-based
Outline: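 LNCaP cells seeded at 5000/well on poly-L-lysine-coated plates in 10% FBS; 24 h later exposed to agents in serum-free medium for 24 h. Viability expressed as percent of vehicle control; IC50 derived.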

PrEC = test: Antiproliferative activity against human PrEC cells assessed as suppression of cell viability after 24 hrs by MTT assay in serum free medium; format: cell-based
[3] = biological target: T1, PH domain leucine-rich repeat-containing protein phosphatase 1 (Homo sapiens, UniProt O60346); test: Inhibition of PHLPP1-mediated reduction in phosphorylation of MDM2 in human PC3 cells after 24 hrs by Western blot analysis; format: cell-based; conditions: PC-3
T1 sequence (O60346 whole entry, the tested form may be a part): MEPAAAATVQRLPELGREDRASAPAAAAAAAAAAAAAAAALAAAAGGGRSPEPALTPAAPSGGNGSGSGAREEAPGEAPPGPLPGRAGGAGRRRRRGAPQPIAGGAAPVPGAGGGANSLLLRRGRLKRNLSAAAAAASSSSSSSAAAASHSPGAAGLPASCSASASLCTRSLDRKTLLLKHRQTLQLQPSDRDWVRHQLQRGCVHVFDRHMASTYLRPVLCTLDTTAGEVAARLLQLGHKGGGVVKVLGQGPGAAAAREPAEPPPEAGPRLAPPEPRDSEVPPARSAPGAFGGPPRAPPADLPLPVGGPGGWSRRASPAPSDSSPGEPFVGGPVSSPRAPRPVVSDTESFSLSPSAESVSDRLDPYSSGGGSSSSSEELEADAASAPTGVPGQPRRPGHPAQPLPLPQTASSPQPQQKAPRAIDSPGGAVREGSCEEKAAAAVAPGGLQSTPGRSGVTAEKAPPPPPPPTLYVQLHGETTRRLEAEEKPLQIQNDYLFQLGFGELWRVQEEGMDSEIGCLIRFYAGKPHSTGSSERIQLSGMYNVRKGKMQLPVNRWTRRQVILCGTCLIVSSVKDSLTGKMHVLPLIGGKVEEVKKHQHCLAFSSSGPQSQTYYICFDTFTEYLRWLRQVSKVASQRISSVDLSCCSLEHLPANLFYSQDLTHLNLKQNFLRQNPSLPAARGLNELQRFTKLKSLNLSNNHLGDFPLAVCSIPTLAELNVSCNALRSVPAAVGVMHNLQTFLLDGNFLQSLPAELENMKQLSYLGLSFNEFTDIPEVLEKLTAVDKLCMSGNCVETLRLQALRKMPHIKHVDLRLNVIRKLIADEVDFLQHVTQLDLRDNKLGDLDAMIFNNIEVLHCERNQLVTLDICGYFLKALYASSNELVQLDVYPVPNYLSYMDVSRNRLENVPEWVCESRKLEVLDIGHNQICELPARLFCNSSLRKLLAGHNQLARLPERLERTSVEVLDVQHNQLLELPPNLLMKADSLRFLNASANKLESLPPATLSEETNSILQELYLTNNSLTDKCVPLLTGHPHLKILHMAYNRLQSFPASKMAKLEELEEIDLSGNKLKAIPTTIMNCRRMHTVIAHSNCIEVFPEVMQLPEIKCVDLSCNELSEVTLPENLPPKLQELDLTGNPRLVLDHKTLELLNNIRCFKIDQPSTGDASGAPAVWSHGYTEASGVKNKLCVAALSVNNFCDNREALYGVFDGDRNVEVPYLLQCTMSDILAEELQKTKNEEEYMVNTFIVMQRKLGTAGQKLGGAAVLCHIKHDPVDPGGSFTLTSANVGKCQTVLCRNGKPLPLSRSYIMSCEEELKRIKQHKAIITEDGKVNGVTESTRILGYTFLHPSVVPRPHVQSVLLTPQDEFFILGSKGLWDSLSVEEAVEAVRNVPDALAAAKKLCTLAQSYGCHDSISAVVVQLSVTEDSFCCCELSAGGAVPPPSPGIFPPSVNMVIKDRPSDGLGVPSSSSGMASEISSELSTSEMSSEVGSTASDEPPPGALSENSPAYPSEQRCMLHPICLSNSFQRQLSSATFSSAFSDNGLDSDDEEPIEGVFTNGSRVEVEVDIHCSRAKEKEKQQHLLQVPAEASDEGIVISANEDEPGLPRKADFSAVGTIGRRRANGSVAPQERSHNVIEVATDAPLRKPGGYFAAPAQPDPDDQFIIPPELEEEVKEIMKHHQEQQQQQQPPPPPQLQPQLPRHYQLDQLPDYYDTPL
Outline: (§2)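 LNCaP or PC-3 cells treated at various concentrations for 24 h in serum-free medium. Lysed in SDS buffer (50 mM Tris pH 8, 10 mM EDTA, 1% SDS, protease inhibitors); equal protein run on SDS-PAGE and transferred to nitrocellulose. Primary antibodies 1:1000 overnight at 4 °C, HRP secondary 1:2000; detected by ECL.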

[4] = biological target: T1, PH domain leucine-rich repeat-containing protein phosphatase 1; test: Inhibition of PHLPP1-mediated reduction in phosphorylation of Akt at Thr308 in human PC3 cells after 24 hrs by Western blot analysis; format: cell-based; conditions: PC-3; outline: as §2
[5] = biological target: T1, PH domain leucine-rich repeat-containing protein phosphatase 1; test: Inhibition of PHLPP1-mediated reduction in phosphorylation of MDM2 in human LNCAP cells after 24 hrs by Western blot analysis; format: cell-based; outline: as §2
Scaffold protein ILK = biological target: T2, Scaffold protein ILK (Homo sapiens, UniProt Q13418); test: Binding affinity to GST-tagged PH domain of ILK (unknown origin) by surface Plasmon resonance spectroscopy; outline: as §1
T2 sequence (Q13418 whole entry): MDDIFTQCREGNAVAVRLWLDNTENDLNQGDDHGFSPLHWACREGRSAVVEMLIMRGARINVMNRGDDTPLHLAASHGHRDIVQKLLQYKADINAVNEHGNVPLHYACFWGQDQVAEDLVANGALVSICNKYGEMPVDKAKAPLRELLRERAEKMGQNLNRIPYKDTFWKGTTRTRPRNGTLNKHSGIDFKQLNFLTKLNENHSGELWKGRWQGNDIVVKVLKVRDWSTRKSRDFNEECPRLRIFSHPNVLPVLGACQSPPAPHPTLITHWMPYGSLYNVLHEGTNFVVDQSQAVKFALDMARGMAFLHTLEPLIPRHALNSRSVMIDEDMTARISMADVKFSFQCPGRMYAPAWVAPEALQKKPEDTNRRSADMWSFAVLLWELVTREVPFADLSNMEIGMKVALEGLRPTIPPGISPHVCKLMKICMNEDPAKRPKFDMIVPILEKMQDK

[6] = biological target: T1, PH domain leucine-rich repeat-containing protein phosphatase 1; test: Inhibition of PHLPP1-mediated reduction in phosphorylation of Akt at Ser473 in human PC3 cells after 24 hrs by Western blot analysis; format: cell-based; conditions: PC-3; outline: as §2
LNCaP [7] = test: Induction of PHLPP1 localization to human LNCAP cell membrane at 5 uM after 24 hrs by immunofluorescence staining analysis; format: functional, cell-based
Outline: (§3)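 LNCaP cells on poly-L-lysine-coated surfaces, treated in serum-free medium for 24 h. Fixed in 4% formaldehyde, permeabilized with 0.1% Triton X-100, blocked in 1% FBS, primary antibody (1:300) overnight, then Alexa Fluor secondary 2 h; DAPI nuclei; confocal imaging with cross-sectional fluorescence intensity analysis.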

[8] = biological target: T1, PH domain leucine-rich repeat-containing protein phosphatase 1; test: Inhibition of PHLPP1-mediated reduction in phosphorylation of IKK in human LNCAP cells after 24 hrs by Western blot analysis; format: cell-based; outline: as §2
PC-3 [9] = test: Antiproliferative activity against human PTEN-negative PC3 cells assessed as suppression of cell viability after 24 hrs by MTT assay in serum free medium; format: functional, cell-based
[10] = biological target: T1, PH domain leucine-rich repeat-containing protein phosphatase 1; test: Binding affinity to GST-tagged PH domain of PHLPP1 (unknown origin) by surface Plasmon resonance spectroscopy; outline: as §1
[11] = biological target: T1, PH domain leucine-rich repeat-containing protein phosphatase 1; test: Inhibition of PHLPP1-mediated reduction in phosphorylation of Akt at Thr308 in human LNCAP cells after 24 hrs by Western blot analysis; format: cell-based; outline: as §2
[12] = biological target: T1, PH domain leucine-rich repeat-containing protein phosphatase 1; test: Inhibition of PHLPP1-mediated reduction in phosphorylation of Akt at Ser473 in human LNCAP cells after 24 hrs by Western blot analysis; format: cell-based; outline: as §2
[13] = biological target: T3, 3-phosphoinositide-dependent protein kinase 1 (Homo sapiens, UniProt O15530); test: Binding affinity to GST-tagged PH domain of PDK1 (unknown origin) by surface Plasmon resonance spectroscopy; outline: as §1
T3 sequence (O15530 whole entry): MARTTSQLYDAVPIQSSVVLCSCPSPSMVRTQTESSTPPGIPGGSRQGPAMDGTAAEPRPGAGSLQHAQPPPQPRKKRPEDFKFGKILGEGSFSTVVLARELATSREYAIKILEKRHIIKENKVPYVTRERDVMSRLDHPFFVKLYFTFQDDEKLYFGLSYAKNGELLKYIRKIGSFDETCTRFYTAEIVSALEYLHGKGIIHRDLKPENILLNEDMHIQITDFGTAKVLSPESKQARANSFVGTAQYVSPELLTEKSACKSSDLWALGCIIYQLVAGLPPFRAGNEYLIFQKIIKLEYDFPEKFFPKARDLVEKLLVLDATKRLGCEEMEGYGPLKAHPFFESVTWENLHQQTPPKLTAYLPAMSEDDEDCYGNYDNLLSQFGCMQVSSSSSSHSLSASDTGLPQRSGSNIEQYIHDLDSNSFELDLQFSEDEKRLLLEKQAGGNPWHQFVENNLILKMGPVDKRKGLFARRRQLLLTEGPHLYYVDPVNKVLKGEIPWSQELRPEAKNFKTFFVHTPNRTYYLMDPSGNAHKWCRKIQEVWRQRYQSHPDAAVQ

LNCaP [14] = test: Induction of Akt localization to human LNCAP cell membrane at 5 uM after 24 hrs by immunofluorescence staining analysis; format: functional, cell-based; outline: as §3
[15] = biological target: T1, PH domain leucine-rich repeat-containing protein phosphatase 1; test: Inhibition of PHLPP1-mediated reduction in phosphorylation of IKK in human PC3 cells after 24 hrs by Western blot analysis; format: cell-based; conditions: PC-3; outline: as §2
LNCaP [16] = test: Induction of PHLPP1 localization to human LNCAP cell membrane at 10 uM after 24 hrs by immunofluorescence staining analysis; format: functional, cell-based; outline: as §3
LNCaP [17] = test: Induction of Akt localization to human LNCAP cell membrane at 10 uM after 24 hrs by immunofluorescence staining analysis; format: functional, cell-based; outline: as §3
PC-3 [18] = test: In vivo antitumor efficacy in human PC3 cells xenografted athymic nude mouse assessed as inhibition of tumor growth at 50 mg/kg, ip for 21 days relative to vehicle treated control; format: functional, organism-based; design: dose 50 mg/kg
Outline: (§4)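 Athymic nude mice given PC-3 cells sc (1 × 10⁶ per mouse); at about 50 mm³, randomized (n = 7) and dosed once daily for 21 days either ip at 50 mg/kg (vehicle saline/PEG400/DMSO/Tween 80, 65:20:10:5) or by oral gavage at 100 mg/kg (vehicle 0.5% methylcellulose/0.1% Tween 80 in water). Tumor volume measured weekly by calipers (width² × length × 0.52); phospho-proteins checked by Western blotting of tumor lysates.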

PC-3 [19] = test: In vivo antitumor efficacy in human PC3 cells xenografted athymic nude mouse assessed as decrease in phosphorylation of IKK in tumor at 100 mg/kg, po for 21 days relative to vehicle treated control; format: functional, organism-based; design: dose 100 mg/kg; outline: as §4
LNCaP [20] = test: Induction of Akt-PHLPP1 complex to human LNCAP cell membrane after 24 hrs by immunofluorescence staining analysis; format: functional, cell-based
PC-3 [21] = test: In vivo antitumor efficacy in human PC3 cells xenografted athymic nude mouse assessed as decrease in phosphorylation of MDM2 in tumor at 100 mg/kg, po for 21 days relative to vehicle treated control; format: functional, organism-based; design: dose 100 mg/kg; outline: as §4
PC-3 [22] = test: In vivo antitumor efficacy in human PC3 cells xenografted athymic nude mouse assessed as decrease in phosphorylation of Akt at Ser473 in tumor at 100 mg/kg, po for 21 days relative to vehicle treated control; format: functional, organism-based; design: dose 100 mg/kg; outline: as §4
PC-3 [23] = test: In vivo antitumor efficacy in human PC3 cells xenografted athymic nude mouse assessed as inhibition of tumor growth at 100 mg/kg, po for 21 days relative to vehicle treated control; format: functional, organism-based; design: dose 100 mg/kg; outline: as §4
PC-3 [24] = test: In vivo antitumor efficacy in human PC3 cells xenografted athymic nude mouse assessed as decrease in phosphorylation of Akt at Thr308 in tumor at 100 mg/kg, po for 21 days relative to vehicle treated control; format: functional, organism-based; design: dose 100 mg/kg; outline: as §4

RAC-alpha serine/threonine-protein kinase, sequence (P31749 whole entry, the tested form may be a part): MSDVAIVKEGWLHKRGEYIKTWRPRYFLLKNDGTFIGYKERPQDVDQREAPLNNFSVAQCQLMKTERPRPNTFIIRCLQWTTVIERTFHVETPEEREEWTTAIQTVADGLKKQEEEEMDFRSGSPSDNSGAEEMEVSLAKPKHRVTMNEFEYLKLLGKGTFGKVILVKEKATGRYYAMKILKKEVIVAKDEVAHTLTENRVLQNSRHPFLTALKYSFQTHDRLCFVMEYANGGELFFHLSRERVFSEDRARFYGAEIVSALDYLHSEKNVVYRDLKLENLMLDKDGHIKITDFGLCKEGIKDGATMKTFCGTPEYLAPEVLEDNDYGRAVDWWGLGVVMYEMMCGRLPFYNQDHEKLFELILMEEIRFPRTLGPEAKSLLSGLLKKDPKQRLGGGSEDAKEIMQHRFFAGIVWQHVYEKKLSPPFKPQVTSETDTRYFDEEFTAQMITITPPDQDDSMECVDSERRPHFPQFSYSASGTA

CC(C)CCCC1(C)CCc2cc(O)cc(Br)c2O1 (centres undefined)
Kd [1]: 0.39 µM
IC50 (LNCaP [2]): 8 µM

CC(C)CCCC1(C)CCc2cc(O)cc(F)c2O1 (centres undefined)
Kd [1]: 0.34 µM
IC50 (LNCaP [2]): 9 µM

CC(C)CCCC1(C)CC(=O)c2cc(O)ccc2O1 (centres undefined)
Kd [1]: 0.28 µM
IC50 (LNCaP [2]): > 30 µM

Cc1cc(O)cc2c1OC(C)(CCCC(C)C)CC2 (centres undefined)
Kd [1]: 0.41 µM
IC50 (LNCaP [2]): 7.5 µM

CC(C)CCCC1(C)CCc2cc(O)ccc2O1 (centres undefined)
Kd [1]: 0.35 µM
IC50 (LNCaP [2]): 10 µM

CC(C)CCCC1(C)CCc2ccc(O)c(O)c2O1 (centres undefined)
Kd [1]: 0.98 µM
IC50 (LNCaP [2]): 23 µM

CC(C)CCCC1(C)CCc2cc(S(N)(=O)=O)cc(Br)c2O1 (centres undefined)
Activity (PrEC): Non-toxic
inhibition [3]: Dose-dependent effect
inhibition [4]: inactive
inhibition [5]: Dose-dependent effect
Kd (Scaffold protein ILK): 13.1 µM
inhibition [6]: Dose-dependent effect
Activity (LNCaP [7]): Active
inhibition [8]: Dose-dependent effect
Activity (PC-3 [9]): Active
Kd [10]: 0.69 µM
inhibition [11]: inactive
Kd [1]: 0.22 µM
inhibition [12]: Dose-dependent effect
Kd [13]: 11.1 µM
Activity (LNCaP [14]): Active
IC50 (LNCaP [2]): 4.5 µM
inhibition [15]: Dose-dependent effect

Cc1c(O)cc2c(c1C)O[C@](C)(CCC[C@H](C)CCC[C@H](C)CCCC(C)C)CC2 [GAMMA-TOCOPHEROL]
IC50 (LNCaP [2]): > 100 µM

Cc1c(O)cc2c(c1C)OC(C)(CCCC(C)C)CC2 (racemic)
Kd [1]: 0.52 µM

Cc1c(O)cc2c(c1C)O[C@](C)(CCCC(C)C)CC2
Activity (PrEC): Non-toxic
inhibition [3]: Dose-dependent effect
Activity (LNCaP [16]): Active
Activity (LNCaP [17]): Active
Activity (PC-3 [18]): Active
inhibition [4]: inactive
inhibition [5]: Dose-dependent effect
inhibition [6]: Dose-dependent effect
Activity (PC-3 [19]): inactive
Activity (LNCaP [20]): Dose-dependent effect
Activity (PC-3 [21]): inactive
inhibition [8]: Dose-dependent effect
inhibition [11]: inactive
Activity (PC-3 [22]): inactive
inhibition [12]: Dose-dependent effect
Activity (PC-3 [23]): inactive
inhibition (PC-3 [24]): inactive
inhibition [15]: Dose-dependent effect

CC(C)CCCC1(C)CCc2cc(O)cc(C(F)(F)F)c2O1 (centres undefined)
Kd [1]: 0.45 µM
IC50 (LNCaP [2]): 8 µM

CC(C)CCCC1(C)CCc2cc(N)ccc2O1 (centres undefined)
Kd [1]: 0.21 µM
IC50 (LNCaP [2]): > 30 µM

COc1cc(O)cc2c1OC(C)(CCCC(C)C)CC2 (centres undefined)
Kd [1]: 1.88 µM
IC50 (LNCaP [2]): 26 µM

CC(C)CCCC1(C)CCc2cc(S(N)(=O)=O)cc(F)c2O1 (centres undefined)
Activity (LNCaP [16]): inactive
Activity (LNCaP [17]): inactive
inhibition [6]: inactive
Kd [1]: 0.35 µM
inhibition [12]: inactive
IC50 (LNCaP [2]): 20 µM

CC(C)CCCC1(C)CCc2c(O)cccc2O1 (centres undefined)
Kd [1]: 0.34 µM
IC50 (LNCaP [2]): 11 µM

Cc1c(O)cc2c(c1C)OC(C)(CCCC(C)C)CC2=O (centres undefined)
Kd [1]: 0.41 µM

Cc1cc(O)cc2c1OC(C)(CCCC(C)C)CC2=O (centres undefined)
Kd [1]: 0.32 µM
IC50 (LNCaP [2]): 18 µM

COc1cc2c(c(C)c1C)OC(C)(CCCC(C)C)CC2 (centres undefined)
Activity (PrEC): Non-toxic
Activity (PC-3 [9]): inactive
Kd [1]: 8.5 µM
IC50 (LNCaP [2]): > 30 µM

Cc1cc(O)cc2c1NC(C)(CCCC(C)C)CC2 (centres undefined)
Kd [1]: 0.03 µM
IC50 (LNCaP [2]): 10 µM

CC(C)CCCC1(C)CCc2cc(O)cc(O)c2O1 (centres undefined)
Kd [1]: 1.18 µM
IC50 (LNCaP [2]): 27 µM
